# Assay results taken from ChEMBL document CHEMBL4411279, “Synthesis of new chalcone-based homoserine lactones and their antiproliferative activity evaluation” (Eur J Med Chem, 2019).
# The source made the active and inactive calls. The calls are words filed in the database; no cut-off is given here.
# Columns and labels:
# MCF7 = test: Antiproliferative activity against human MCF7 cells after 72 hrs by MTT assay; assay type: functional, cell-based; settings: MCF7, 72 h
# Procedure, shortened: (§1)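 Cells seeded 3,000/well, after 24 h medium replaced with compound at 64, 32, 16, 8, 4, 2, 1, 0.5 µM; 72 h exposure, MTT read-out at 570 nm; IC50 given as mean ± SD.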
# PC-3 = test: Antiproliferative activity against human PC3 cells after 72 hrs by MTT assay; assay type: functional, cell-based; settings: PC-3, 72 h; procedure, shortened: as §1
# DU-145 [1] = test: Antiproliferative activity against human DU145 cells after 72 hrs by MTT assay; assay type: functional, cell-based; settings: DU-145, 72 h; procedure, shortened: as §1
# MGC-803 = test: Antiproliferative activity against human MGC803 cells after 72 hrs by MTT assay; assay type: functional, cell-based; settings: MGC-803, 72 h; procedure, shortened: as §1
# DU-145 [2] = test: Growth inhibition of human DU145 cells at 5 uM by MTT assay; assay type: functional, cell-based; settings: TDE = time-dependent effect
# Procedure, shortened: (§2)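 DU145 growth inhibition measured by MTT; time course at 24, 48 and 72 h; combination arm used recombinant TRAIL at 100 ng/mL together with compound (2.5 or 5.0 µM); mean ± SD, experiment repeated three times, Student's t test.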
# DU-145 [3] = test: Induction of apoptosis in human DU145 cells assessed as viable cells at 10 uM after 24 hrs in presence of TRAIL by Annexin V-FITC/propidium iodide staining-based high content screening assay (reference value: 97.9%); assay type: functional; settings: DU-145, 24 h, read-out: Activity
# Procedure, shortened: (§3)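 DU145 seeded 3×10^5/well, grown 24 h, treated 24 h with compound alone or plus TRAIL; harvested, stained with Annexin V-FITC/PI per kit protocol, quantified by high content screening; mean ± SD of three experiments.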
# DU-145 [4] = test: Induction of apoptosis in human DU145 cells assessed as formation of apoptotic bodies at 10 uM after 24 hrs in presence of TRAIL by Hoechst 33258 staining-based fluorescence microscopic analysis; assay type: functional, cell-based
# Procedure, shortened: (§4)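 DU145 seeded 1×10^5/well, adhered overnight, treated 24 h with compound alone or combined with TRAIL; stained with Hoechst 33258 for 30 min in the dark; nuclear morphology examined by fluorescence microscopy.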
# DU-145 [5] = test: Induction of apoptosis in human DU145 cells assessed as early apoptotic cells at 10 uM after 24 hrs by Annexin V-FITC/propidium iodide staining-based high content screening assay (reference value: 0.3%); assay type: functional; procedure, shortened: as §3
# DU-145 [6] = test: Growth inhibition of human DU145 cells at 5 uM after 72 hrs in presence of TRAIL by MTT assay relative to control; assay type: functional; settings: DU-145, 72 h, read-out: GI; procedure, shortened: as §2
# DU-145 [7] = test: Induction of apoptosis in human DU145 cells assessed as viable cells at 10 uM after 24 hrs by Annexin V-FITC/propidium iodide staining-based high content screening assay (reference value: 97.9%); assay type: functional; settings: DU-145, 24 h, read-out: Activity; procedure, shortened: as §3
# DU-145 [8] = test: Induction of apoptosis in human DU145 cells assessed as cell rounding at 10 uM after 24 hrs by Hoechst 33258 staining-based fluorescence microscopic analysis; assay type: functional; procedure, shortened: as §4
# DU-145 [9] = test: Induction of apoptosis in human DU145 cells assessed as increase in caspase-3/7 activity at 10 to 50 uM after 24 hrs by Caspase-Glo 3/7 assay; assay type: functional, cell-based
# Procedure, shortened: (§5)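 DU145 treated 24 h with compound alone or with TRAIL (100 ng/mL); caspase-3/7 activity measured by Caspase-Glo 3/7 luminescent protocol relative to untreated control; three independent experiments, mean ± SD, Student's t test.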
# DU-145 [10] = test: Induction of apoptosis in human DU145 cells assessed as chromatin shrinkage at 10 uM after 24 hrs in presence of TRAIL by Hoechst 33258 staining-based fluorescence microscopic analysis; assay type: functional, cell-based; procedure, shortened: as §4
# DU-145 [11] = test: Induction of apoptosis in human DU145 cells assessed as early apoptotic cells at 10 uM after 24 hrs in presence of TRAIL by Annexin V-FITC/propidium iodide staining-based high content screening assay (reference value: 0.3%); assay type: functional; procedure, shortened: as §3
# DU-145 [12] = test: Induction of apoptosis in human DU145 cells assessed as late apoptotic cells at 10 uM after 24 hrs in presence of TRAIL by Annexin V-FITC/propidium iodide staining-based high content screening assay (reference value: 0.2%); assay type: functional; procedure, shortened: as §3
# DU-145 [13] = test: Induction of apoptosis in human DU145 cells assessed as necrotic cells at 10 uM after 24 hrs in presence of TRAIL by Annexin V-FITC/propidium iodide staining-based high content screening assay (reference value: 1.6%); assay type: functional; procedure, shortened: as §3
# DU-145 [14] = test: Induction of apoptosis in human DU145 cells assessed as late apoptotic cells at 10 uM after 24 hrs by Annexin V-FITC/propidium iodide staining-based high content screening assay (reference value: 0.2%); assay type: functional; procedure, shortened: as §3
# DU-145 [15] = test: Induction of apoptosis in human DU145 cells assessed as necrotic cells at 10 uM after 24 hrs by Annexin V-FITC/propidium iodide staining-based high content screening assay (reference value: 1.6%); assay type: functional; procedure, shortened: as §3
# DU-145 [16] = test: Induction of apoptosis in human DU145 cells assessed as cell rounding at 10 uM after 24 hrs in presence of TRAIL by Hoechst 33258 staining-based fluorescence microscopic analysis; assay type: functional; procedure, shortened: as §4
# DU-145 [17] = test: Induction of apoptosis in human DU145 cells assessed as increase in caspase-3/7 activity at 10 uM after 24 hrs in presence of TRAIL by Caspase-Glo 3/7 assay relative to control; assay type: functional; procedure, shortened: as §5
# DU-145 [18] = test: Induction of apoptosis in human DU145 cells assessed as chromatin shrinkage at 10 uM after 24 hrs by Hoechst 33258 staining-based fluorescence microscopic analysis; assay type: functional, cell-based; procedure, shortened: as §4
# DU-145 [19] = test: Induction of apoptosis in human DU145 cells assessed as formation of apoptotic bodies at 10 uM after 24 hrs by Hoechst 33258 staining-based fluorescence microscopic analysis; assay type: functional, cell-based; procedure, shortened: as §4
# DU-145 [20] = test: Growth inhibition of human DU145 cells at 5 uM after 24 to 48 hrs by MTT assay; assay type: functional, cell-based; procedure, shortened: as §2
# DU-145 [21] = test: Inhibition of colony formation in human DU145 cells after 21 days by crystal violet staining-based assay; assay type: functional, cell-based
# Procedure, shortened: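 DU145 seeded 4000/well, grown 4 days, then medium with compound at various concentrations for 21 days; PBS washed, fixed in 4% paraformaldehyde, stained with 0.1% crystal violet; colonies (>10 cells) counted; inhibition = (1 − treated/control colonies) × 100%.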
IC50 (MCF7),IC50 (PC-3),IC50 (DU-145 [1]),IC50 (MGC-803),Structure (SMILES),other results
20.9 µM,4.99 µM,3.7 µM,29.1 µM,O=C(COc1ccc(C(=O)/C=C/c2cccc(Cl)c2)cc1)N[C@H]1CCOC1=O,
16.4 µM,10.6 µM,6.57 µM,17.2 µM,CC(C)(C)c1ccc(/C=C/C(=O)c2ccc(OCC(=O)N[C@H]3CCOC3=O)cc2)cc1,
> 64 µM,> 64 µM,> 64 µM,> 64 µM,O=C(CNc1ccc(Br)cc1)N[C@H]1CCOC1=O,
28.3 µM,7.89 µM,9.8 µM,11.9 µM,O=C(COc1ccc(C(=O)/C=C/c2cccc(Br)c2)cc1)N[C@H]1CCOC1=O,
> 64 µM,56.2 µM,41.8 µM,> 64 µM,O=C(COc1ccc(C(=O)/C=C/c2cccc([N+](=O)[O-])c2)cc1)N[C@H]1CCOC1=O,
> 64 µM,23.2 µM,17.2 µM,> 64 µM,O=C(COc1ccc(C(=O)/C=C/c2cccc(F)c2)cc1)N[C@H]1CCOC1=O,
> 64 µM,56.8 µM,48.3 µM,> 64 µM,O=C(COc1ccc(C(=O)/C=C/c2ccccc2)cc1)N[C@H]1CCOC1=O,
15.2 µM,3.26 µM,3.54 µM,12.2 µM,O=C(COc1ccc(C(=O)/C=C/c2ccccc2Br)cc1)N[C@H]1CCOC1=O,
> 64 µM,7.24 µM,10.1 µM,39.4 µM,COc1ccccc1/C=C/C(=O)c1ccc(OCC(=O)N[C@H]2CCOC2=O)cc1,
> 64 µM,21.9 µM,19.8 µM,> 64 µM,O=C(COc1ccc(C(=O)/C=C/c2ccc(F)c(F)c2)cc1)N[C@H]1CCOC1=O,
34.4 µM,8.04 µM,8.61 µM,26.5 µM,O=C(COc1ccc(C(=O)/C=C/c2ccc(Cl)cc2Cl)cc1)N[C@H]1CCOC1=O,
23.4 µM,4.66 µM,13.1 µM,16.8 µM,CC(C)c1ccc(/C=C/C(=O)c2ccc(OCC(=O)N[C@H]3CCOC3=O)cc2)cc1,
> 64 µM,15.6 µM,18.8 µM,> 64 µM,O=C(COc1ccc(C(=O)/C=C/c2ccc(F)cc2)cc1)N[C@H]1CCOC1=O,
> 64 µM,> 64 µM,51.7 µM,51 µM,O=C(COc1ccc(C(=O)/C=C/c2ccc(Br)cc2)cc1)N[C@H]1CCOC1=O,

# The next lines start with the compound.
Structure (SMILES),IC50 (MCF7),IC50 (PC-3),IC50 (DU-145 [1]),IC50 (MGC-803),other results
C=CCc1ccc(OCCSC(=S)N[C@H]2CCOC2=O)c(OC)c1,> 64 µM,> 64 µM,> 64 µM,27.9 µM,
O=C1OCC[C@@H]1NC(=S)SCCOc1ccc([N+](=O)[O-])cc1,> 64 µM,32.5 µM,31 µM,> 100 µM,
O=C(CNc1cccc(Cl)c1)N[C@H]1CCOC1=O,> 64 µM,> 64 µM,> 64 µM,> 64 µM,
O=C1OCC[C@@H]1NC(=S)SCCOc1ccccc1Cc1ccccc1,39.5 µM,> 64 µM,> 64 µM,32.3 µM,
O=C(CNc1ccc(Cl)cc1Cl)N[C@H]1CCOC1=O,> 64 µM,> 64 µM,> 64 µM,> 64 µM,
O=C1OCC[C@@H]1NC(=S)SCCOc1ccccc1[N+](=O)[O-],> 64 µM,24 µM,33.4 µM,47 µM,
Cc1cc(Cl)ccc1NCC(=O)N[C@H]1CCOC1=O,> 64 µM,> 64 µM,> 64 µM,> 64 µM,
CCCCCCCCCCSC(=S)N[C@H]1CCOC1=O,> 64 µM,> 64 µM,> 64 µM,> 64 µM,
O=C(CNc1ccccc1)N[C@H]1CCOC1=O,> 64 µM,> 64 µM,> 64 µM,> 64 µM,
O=C(CNc1ccccc1Cl)N[C@H]1CCOC1=O,> 64 µM,> 64 µM,> 64 µM,> 64 µM,
O=C(CNc1ccc(Cl)cc1)N[C@H]1CCOC1=O,> 64 µM,> 64 µM,> 64 µM,> 64 µM,
CC(C)c1ccc(NCC(=O)N[C@H]2CCOC2=O)cc1,> 64 µM,> 64 µM,> 64 µM,> 64 µM,
O=C1OCC[C@@H]1NC(=S)SCCOc1ccc(Cl)cc1,50.5 µM,> 64 µM,> 64 µM,51.1 µM,
O=C1OCC[C@@H]1NC(=S)SCCOc1cccc2ccccc12,> 64 µM,> 64 µM,> 64 µM,> 64 µM,
O=C(CNc1ccc(F)cc1)N[C@H]1CCOC1=O,> 64 µM,> 64 µM,> 64 µM,> 64 µM,
O=C(CNc1ccccc1F)N[C@H]1CCOC1=O,> 64 µM,> 64 µM,> 64 µM,> 64 µM,
Cc1ccc(C(C)C)c(OCCSC(=S)N[C@H]2CCOC2=O)c1,> 64 µM,> 64 µM,> 64 µM,43.4 µM,
CCCCCCCCCC(=O)CC(=O)N[C@H]1CCOC1=O,26.2 µM,22.5 µM,19.3 µM,29.5 µM,growth inhibition (GI) (DU-145 [2]): Tde; viability at 10 µM (DU-145 [3]): 77.9%; Activity (DU-145 [4]): Active; Activity (DU-145 [5]): 9.2%; inhibition of growth at 5 µM (DU-145 [6]): 20%; viability at 10 µM (DU-145 [7]): 89.2%; Activity (DU-145 [8]): Active; Activity (DU-145 [9]): Active; Activity (DU-145 [10]): Active; Activity (DU-145 [11]): 12.2%; Activity (DU-145 [12]): 9.7%; Activity (DU-145 [13]): 0.2%; Activity (DU-145 [14]): 1.1%; Activity (DU-145 [15]): 0.5%; Activity (DU-145 [16]): Active; fold change (FC) (DU-145 [17]): 2; Activity (DU-145 [18]): Active; Activity (DU-145 [19]): Active; Activity (DU-145 [20]): Active; inhibition (DU-145 [21]): Dose-dependent effect
O=C1OCC[C@@H]1NC(=S)SCCOc1ccccc1,> 64 µM,> 64 µM,63.8 µM,53.8 µM,
CCOc1ccccc1OCCSC(=S)N[C@H]1CCOC1=O,> 64 µM,24.1 µM,28.2 µM,> 64 µM,
CC(=O)c1ccc(OCCSC(=S)N[C@H]2CCOC2=O)cc1,> 64 µM,46.9 µM,32.6 µM,> 64 µM,
